The inhibition is the change of the read-out against control, counted positive when it falls. One may read the Inhibition as the percentage by which the read-out fell short of the control. A low value points to a response near the control.

The values below come from ChEMBL document CHEMBL1133641, “A new class of potential chloroquine-resistance reversal agents for Plasmodia: syntheses and biological evaluation of 1-(3'-diethylaminopropyl)-3-(substituted phenylmethylene)pyrrolidines” (2000).

Each structure is given as a SMILES string. Active and inactive are the calls of the source. The rule behind the calls is not given here.

For experiment [1], the system named is Plasmodium yoelii nigeriensis. The experiment can be described thus: In Vitro evaluation on percentage inhibition in Heme Oxygenase at concentration 100 (uM) of Cell-free parasite Plasmodium yoelii. The experiment is classed as functional. In outline: (§1)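 Heme oxygenase activity was measured as bilirubin formation in a post-mitochondrial fraction. The parasite enzyme came from cell-free P. yoelii, isolated from infected blood by density gradient centrifugation and saponin lysis. The host enzyme came from infected liver. Compounds were tested at 10–100 µM and preincubated for 10 min before the reaction was started.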

Experiment [2] has as its system Plasmodium yoelii nigeriensis. The experiment can be described thus: In Vitro inhibition of Heme Oxygenase in Cell-free parasite Plasmodium yoelii at concentration 50 uM. The experiment is classed as functional. In outline:
as §1

The species entered for experiment [3] is Mus musculus. Kind of experiment: In Vitro inhibition of Heme Oxygenase in Plasmodium yoelii (host) at concentration 50 uM. The class given is functional. Put shortly: (§2)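 In vitro heme oxygenase, cell-free: post-mitochondrial fractions of P. yoelii parasites and of infected host liver. Test compounds at 10-100 µM were preincubated 10 min in the assay system before the enzyme reaction started. Activity was followed as bilirubin formation and expressed as % inhibition.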

Experiment [4] relates to Plasmodium yoelii nigeriensis. The experiment can be described thus: In Vitro inhibition of Heme Oxygenase in Cell-free parasite Plasmodium yoelii at concentration 100 uM. The class given is functional. Put shortly:
as §1

The species entered for experiment [5] is Mus musculus. Kind of experiment: In Vitro inhibition of Heme Oxygenase in Plasmodium yoelii (host) at concentration 100 uM. The class given is functional. In outline: as §2
Experiment [6] has as its system Plasmodium yoelii nigeriensis. Kind of experiment: Inhibition of heme oxygenase in Plasmodium yoelii nigeriensis isolated from infected mice (Mus musculus) (oral); NI denotes no inhibition. The experiment is classed as functional, organism-based. Put shortly:
(§3)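 Swiss albino mice carried P. yoelii nigeriensis tolerant to CQ up to 120 mg/kg. They received compound orally at 15 mg/kg body wt for 5 days. Parasites were then isolated from blood by density gradient centrifugation and saponin lysis, and enzyme inhibition was measured as percent inhibition.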

The species named for experiment [7] is Mus musculus. The experiment can be described thus: In Vitro inhibition of Heme Oxygenase in Plasmodium yoelii (host) at concentration 10 uM. The experiment is classed as functional. In outline: as §1
Experiment [8] has as its target T1, Glutathione S-transferase (Plasmodium yoelii yoelii) (UniProt Q7REH6).
T1 sequence (whole entry): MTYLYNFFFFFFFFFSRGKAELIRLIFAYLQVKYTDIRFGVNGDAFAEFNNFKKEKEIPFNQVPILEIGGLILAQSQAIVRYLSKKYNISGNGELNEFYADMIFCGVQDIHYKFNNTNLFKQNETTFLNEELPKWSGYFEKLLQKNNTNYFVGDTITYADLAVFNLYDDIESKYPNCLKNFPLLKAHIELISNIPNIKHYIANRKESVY
Kind of experiment: Inhibition of Glutathione S-transferase in Plasmodium yoelii nigeriensis isolated from infected mice (Mus musculus) (oral); NI denotes nil inhibition. Put shortly: as §3

The test system of experiment [9] is Plasmodium yoelii nigeriensis. The experiment can be described thus: In Vitro inhibition of Heme Oxygenase in Cell-free parasite Plasmodium yoelii at concentration 10 uM. The experiment is classed as functional. In outline:
as §1

Experiment [10] is described as follows: In Vitro evaluation on percentage inhibition in Heme Oxygenase at concentration 50(uM) of infected host. Put shortly: as §1
A short description of experiment [11]: (§4) In Vitro evaluation on percentage inhibition in Heme Oxygenase at concentration 100 (uM) of infected host. Put shortly: as §1
A short description of experiment [12]: In Vitro evaluation on percentage inhibition in Heme Oxygenase at concentration 10 (uM)of infected host. Put shortly: as §1
Experiment [13] concerns Plasmodium yoelii nigeriensis. Kind of experiment: In Vitro inhibition of Heme Oxygenase in Cell-free parasite Plasmodium yoelii at concentration 50 uM;NI denotes nil inhibition. The class given is functional. In outline: as §1
In experiment [14] the test system is Plasmodium yoelii nigeriensis. Kind of experiment: In Vitro inhibition of Heme Oxygenase in Cell-free parasite Plasmodium yoelii at concentration 100 uM;NI denotes nil inhibition. The experiment is classed as functional. In outline: as §1
Experiment [15] deals with T1, Glutathione S-transferase (Plasmodium yoelii yoelii). Kind of experiment: Inhibition of Glutathione S-transferase in Plasmodium yoelii nigeriensis isolated from infected mice (Mus musculus) (oral). Particulars: concentration not given here. In outline:
as §3

The test system of experiment [16] is Plasmodium yoelii nigeriensis. Kind of experiment: In Vitro inhibition of Heme Oxygenase in Cell-free parasite Plasmodium yoelii at concentration 10 uM;NI denotes nil inhibition. The class given is functional. Put shortly:
as §1

Experiment [17] concerns Plasmodium yoelii nigeriensis. Kind of experiment: Inhibition of heme oxygenase in Plasmodium yoelii nigeriensis isolated from infected mice (Mus musculus) (oral). The experiment is classed as functional. Put shortly:
as §3

The test system of experiment [18] is Plasmodium yoelii nigeriensis. The experiment can be described thus: Inhibition of heme oxygenase in Plasmodium yoelii nigeriensis isolated from infected mice (Mus musculus) (oral); NI denotes nil inhibition. The class given is functional, organism-based. Put shortly:
as §3

In experiment [19] the test system is Plasmodium yoelii nigeriensis. Kind of experiment: In Vitro inhibition of Heme Oxygenase in Cell-free parasite Plasmodium yoelii at concentration 50 uM; NI denotes nil inhibition. The class given is functional. Put shortly: as §1
The test system of experiment [20] is Plasmodium yoelii nigeriensis. The experiment can be described thus: In Vitro evaluation on percentage inhibition in Heme Oxygenase at concentration 100(uM) of Cell-free parasite Plasmodium yoelii. The experiment is classed as functional. Put shortly: as §1
For experiment [21], the species on record is Mus musculus. The experiment can be described thus: In Vitro evaluation on percentage inhibition in Heme Oxygenase at concentration 50 (uM) of infected host. Put shortly: (§5)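 Heme oxygenase from liver of P. yoelii-infected host, post-mitochondrial fraction, run as the host-enzyme counterpart to the cell-free parasite assay. Test compounds at 10-100 µM were preincubated in the assay system for 10 min before starting the reaction. Activity was followed by bilirubin formation and reported as percent inhibition.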

The species entered for experiment [22] is Mus musculus. The description is as §4. Put shortly: as §5

Regarding `CN(C)CCCN1c2ccccc2Sc2ccc(Cl)cc21`, the inhibition in experiment [1] came to 100%; in experiment [2], 85%.
Turning to `CCN(CC)CCCN1CC/C(=C\c2ccc(OCc3ccccc3)cc2)C1`, the inhibition stood at 63% in the experiment listed under Mus musculus [3]; 64% in experiment [4]; 69% in the experiment filed under Mus musculus [5]; 24% in the experiment filed under Mus musculus [7]; 28% in experiment [9]; 37% in experiment [2]. The NI entry in experiment [6] was “inactive”. Moreover, the NI result in experiment [8] is “No inhibition”.
Take `CCN(CC)CCCN1CC/C(=C\c2ccccc2)C1`: the inhibition in experiment [10] was found to be 65%; in [4], 82%; in experiment [11] it was 65%; in [12], 10%; in experiment [9] it was 52%; in [2], 64%. Also, the NI entry in experiment [6] is “inactive”. The NI result in [8] was “No inhibition”.
In the case of `CCN(CC)CCCN1CC/C(=C\c2ccc(OC)c(OC)c2)C1`, the NI result in [13], in [14] and in experiment [16] was “No inhibition” each time. Moreover, the inhibition came to 100% in [4], 80% in [15], 100% in [9] and 100% in experiment [2]. This compound also yielded an Inhibition in [17] of 100%.
For `CCN(CC)CCCN1CC/C(=C\c2ccc3c(c2)OCO3)C1`, the NI entry in experiment [18], in experiment [19], in experiment [14] and in experiment [16] was “No inhibition” throughout. Moreover, the inhibition in experiment [4] is 100%; in experiment [15], 10%; in [9] it was 100%; in experiment [2], 100%.
As for `CCN(CC)CCCN1CC/C(=C\c2ccc(OCCN3CCCC3)cc2)C1`, the NI entry in experiment [13], in experiment [14] and in [16] was “No inhibition” throughout. For the same compound, the inhibition in [4] amounted to 100%; in experiment [15], 90%; in experiment [9], 100%; in [2], 100%. In experiment [17], this compound registered an Inhibition of 79%.
Turning to `COc1ccc([C@@H]2Sc3ccccc3N(CCN(C)C)C(=O)[C@@H]2OC(C)=O)cc1`, the inhibition came out at 41% in experiment [10], 84% in [11], 29% in experiment [20] and 12.5% in experiment [2].
`COc1ccc(CCN(C)CCCC(C#N)(c2ccc(OC)c(OC)c2)C(C)C)cc1OC` (stereo not given): the inhibition was found to be 100% in [4], 15% in the experiment listed under Mus musculus [21], 19% in the experiment filed under Mus musculus [22] and 100% in experiment [2].
